The values that follow come from article PMC11452492 (Nature Communications, 2024).

One data set deals with JNK1 (Homo sapiens, UniProt P45983). As to the kind of experiment: in vitro JNK1 PhALC kinase assay. The data set is classed as biochemical.
Data set [1] concerns JNK mediated c-Jun(Ser73) phosphorylation. As to the kind of experiment: quantitative western blot p-c-Jun. The data set is classed as cell-based, human. Summed up: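 SH-SY5Y cells carry a Tet-ON-inducible MKK7–MLK3 kinase-domain chimera and were kept in DMEM F12 + 1% FBS. Cells received 2 or 3 μg/mL doxycycline together with test compound. Lysates were taken after 6 h (2 or 6 h in blots) for quantitative western blot of p-c-Jun(Ser73), with α-tubulin as load control. Normalized signal was fitted to a dose-response function for EC50. Blots are representative of two independent experiments.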

For a further data set, the target named is JNK1 C116S mutant (Homo sapiens, UniProt P45983, C116S). In kind it is binding. The note with it: repeat experiment, 100, 300, 1000 nM on JNK C116S surface.
The target of a further data set is JNK1 WT (Homo sapiens, UniProt P45983). As to the kind of experiment: SPR kinetic binding, wild-type JNK1 surface. A general note: SPR reads the build-up and loss of mass on a sensor chip optically.
Data set [2] deals with p38-mediated MK2 phosphorylation. As to the kind of experiment: phospho-MK2 western blot in HEK293T MKK6EE cells. In kind it is cell-based, human. The note with it: doxycycline, JNK inhibitors 3 μM. In outline: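 HEK293T MKK6EE cells allow p38-specific activation through doxycycline-inducible expression of constitutively active MKK6EE. Phospho-MK2 was read by western blot with a fluorescent secondary antibody and infrared imaging. α-Tubulin served as load control, and anti-FLAG monitored transgene expression.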
A general note: A western blot detects proteins with antibodies after separation by electrophoresis.

In data set [3] the test system is JNK mediated c-Jun phosphorylation. As to the kind of experiment: sorbitol stimulated c-Jun phosphorylation, western blot, HEK293T cells. The data set is classed as cell-based, human. Particulars: sorbitol 15 min, inhibitor 1 µM added 2 h before. Summed up:
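HEK293T cells seeded at 50,000/well and grown to confluence (~24 h) in DMEM with 10% FBS, then serum-starved 16 h. Inhibitor in 50% DMSO added 2 h before 0.35 M sorbitol for 15 min; final DMSO 0.1%, with a DMSO-only control. Cells chilled on ice, pelleted, washed in cold PBS and lysed in SDS loading buffer. Lysates run on 10% Tris-glycine gels and blotted to nitrocellulose for phospho-JNK and phospho-c-Jun.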

Data set [4] can be described thus: metabolic stability in rat primary hepatocytes. In kind it is in vitro ADME. In outline:
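Hepatocytes were isolated from male Wistar rats by collagenase perfusion. Test compound from DMSO was added to 1 or 10 μM final (0.1% DMSO) in William's E:Ham's F12 (1:1) medium. Samples were taken at 0–240 min, quenched with ice-cold acetonitrile, and parent compound was quantified by LC-MS/MS. A cell-free medium control was included. Clint came from parent loss; ClH and extraction ratio were predicted from Clint, with cut-offs of 0.3 and 0.7.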

Data set [5] in a line: stability in rat blood plasma. The data set is classed as in vitro ADME. The note with it: up to 120 min. Summed up:
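Test compound from DMSO was added to male Wistar rat blood plasma at 1 or 10 μM final. Samples were taken at 0, 10, 20, 30, 60 and 120 min, quenched with ice-cold acetonitrile, and centrifuged. Parent compound was quantified by LC-MS/MS, and t1/2 was calculated from its decline.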

Data set [6] can be described thus: LC-MS of GSH adduct formation. Particulars: 10 mM GSH, electrospray mass spectrometry. In kind it is physicochemical. Summed up:
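Mass analysis of glutathione adducts by LC-MS with electrospray ionisation. Linear gradient from 10% to 55% eluent B over 12 min, then 95% B, returning to 10% B by 18 min. Flow 0.4 ml/min, column at 40 °C. Source 350 °C, spray voltage 5500 V, declustering potential 80 V. Raw spectra deconvoluted to neutral molecular masses.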

Sequence of JNK1 C116S mutant (P45983 1-384 isoform P45983-3 C116S): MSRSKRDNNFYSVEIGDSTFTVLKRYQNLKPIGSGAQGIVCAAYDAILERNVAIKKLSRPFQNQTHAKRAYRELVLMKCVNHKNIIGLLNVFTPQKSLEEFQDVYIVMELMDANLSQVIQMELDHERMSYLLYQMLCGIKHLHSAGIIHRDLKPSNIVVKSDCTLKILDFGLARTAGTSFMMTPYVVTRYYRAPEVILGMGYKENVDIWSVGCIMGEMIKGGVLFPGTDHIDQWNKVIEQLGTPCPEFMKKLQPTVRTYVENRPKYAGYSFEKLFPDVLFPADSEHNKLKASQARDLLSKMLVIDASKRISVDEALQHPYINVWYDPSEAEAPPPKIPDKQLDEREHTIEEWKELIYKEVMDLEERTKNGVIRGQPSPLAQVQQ
Sequence of JNK1 WT (P45983 1-384 isoform P45983-3): as the sequence (P45983 1-384 isoform P45983-3 C116S) above, with S116C counted along it
Sequence of JNK1 (P45983 1-384 isoform P45983-3): as the sequence (P45983 1-384 isoform P45983-3 C116S) above, with S116C counted along it

The term IC50 denotes the concentration at which inhibition is half-maximal. The low end stands for greater potency, the high end for weaker potency. On to `CC(=O)Nc1cccc(C(=O)Nc2ccc(Nc3nccc(-c4cccnc4)n3)c(C)c2)c1` [IN-8a], for which the IC50 against JNK1 was found to be 5.33 ± 0.232 µM.

As to `Cc1cc(NC(=O)c2cccc(NC(=O)/C=C/CN(C)C)c2)ccc1Nc1nccc(-c2cccnc2)n1` [JNK-IN-8], the “Western blot p-c-Jun(Ser73) EC50/IC50” value in data set [1] (SH-SY5Y MKK7 ACT cells, 6 h DOX stimulation) is recorded as ~ 0.7 μM. Besides, in data set [1] (SH-SY5Y MKK7 ACT, 2 or 6 h DOX, inhibitor 50 nM or 1 µM), the “effect on c-Jun(Ser73) phosphorylation” value is listed as “can block c-Jun phosphorylation”. For the same molecule, at JNK1 C116S mutant, the “k1, parallel measurement” value came to 1492000 M⁻¹ s⁻¹ and the “k2, parallel measurement” value is 0.1676 s⁻¹. The “k3, new experiment calculated with the newly determined k1, k2” value at JNK1 WT (1, 3, 15 nM on JNK WT surface) is 0.03454 s⁻¹. In addition, the “k3, parallel measurement” value at JNK1 WT (new experiment (for CA-IN-8: a, 15, 40, 70 nM) on JNK WT surface) was 0.03181 s⁻¹. Further, the “effect on p38-mediated MK2 phosphorylation” value in data set [2] was “do not affect”. In addition, the “effect on c-Jun phosphorylation” value in [3] is “efficiently blocked JNK mediated c-Jun phosphorylation”. Besides, in data set [4] (cut-off 0.3 low/intermediate, 0.7 intermediate/high), the “hepatic extraction (class)” value is reported as “low”. Further, in data set [4] (predicted from Clint measured in rat primary hepatocyte cultures), the “in vivo hepatic clearance (ClH), predicted” value is 10.1 mL/min/kg. Moreover, in data set [5], the “half-life / stability in plasma” value was “stable”. In data set [6], the “GSH adduct formation” value is given as “irreversible covalent adduct formation with GSH”.
